rCAG RNA binder – r(CAG) repeat RNA binding | inhibition, % at 3 µM | 370,000 tested, 1.3% active | TO-PRO-1 dye displacement fluorescence;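 active = inhibition above the plate cutoff, the mean of all test compounds on that plate plus 3 SD, cut at about 35% in these data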;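 also: 0% = DMSO alone and 100% = 100 µM mitoxantrone as full dye displacement; higher means more dye released from RNA so lower well fluorescence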
ARFGAP1 inhibitor – rat ARFGAP1 inhibition. Q62848. Arfgap1-stimulated ARF1 GTP hydrolysis, GDP FP detection. inhibition, % at 16.5 µM. 360,000 tested, 0.26% active;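 active = inhibition above a per-plate limit, mean inhibition of low control wells plus 3 SD, cut at about 25% in these data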;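 also: 0% = DMSO wells with enzyme and 100% = wells lacking Arfgap1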
Target sequence (Q62848 1-136 limits assumed): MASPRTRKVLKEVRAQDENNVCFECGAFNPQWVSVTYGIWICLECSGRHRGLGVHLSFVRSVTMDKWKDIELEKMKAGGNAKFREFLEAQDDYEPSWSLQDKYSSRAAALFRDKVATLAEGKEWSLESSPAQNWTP
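Material: rat Arfgap1 catalytic domain, aa 1-136; also added: human ARF1(Δ1-17)-GTP substrate; compound dosing: one concentration, 16.5 µM, DMSO 1.26%; incubation: GTP hydrolysis reaction 2 h at 25 °C; measured by: Tracer-displacement fluorescence polarization with EDTA stop, 620/688 nm; evaluation: % inhibition from polarization; repeats: one replicate per compound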
ASAP1 inh – inhibitors of human ASAP1 ArfGAP activity; ASAP1-stimulated ARF1 GTP hydrolysis, GDP FP detection; inhibition, % at 16.5 µM; Q9ULH1; 360,000 tested, 0.19% active; in the data active = inhibition above about 25%;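 also: 0% = vehicle with enzyme and substrate and 100% = no enzyme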
Target sequence (Q9ULH1 325-724 limits assumed): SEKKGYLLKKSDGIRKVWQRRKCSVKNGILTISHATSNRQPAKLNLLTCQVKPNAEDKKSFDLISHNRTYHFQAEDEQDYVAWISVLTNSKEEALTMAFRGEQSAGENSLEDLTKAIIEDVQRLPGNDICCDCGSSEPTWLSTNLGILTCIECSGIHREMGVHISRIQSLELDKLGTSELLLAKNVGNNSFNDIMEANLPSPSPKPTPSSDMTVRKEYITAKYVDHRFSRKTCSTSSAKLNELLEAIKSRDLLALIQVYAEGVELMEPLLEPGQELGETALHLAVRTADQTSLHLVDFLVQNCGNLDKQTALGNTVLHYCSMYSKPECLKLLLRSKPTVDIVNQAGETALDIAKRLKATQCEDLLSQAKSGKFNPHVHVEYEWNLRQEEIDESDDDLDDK
NadD inh – NadD (S. aureus) enzyme inhibition. purified NadD enzyme, colorimetric absorbance read-out. inhibition, % at 20 µM. 360,000 tested, 0.78% active; in the data active = inhibition above about 26%
NadD conf – NadD (S. aureus) inhibition, single concentration confirmation; shares compounds with NadD inh; purified S. aureus NadD, colorimetric enzyme assay; 2,000 tested, 13% active; inhibition, % at 20 µM; in the data active = inhibition mostly above about 42%, no sharp cut-off; inactive = mostly below about 42%
The depositor's hits bear a star. Compounds with a hit are over-represented: about 2.2% of the library has one in this group of screens.

Results for O=C(NCc1ccccc1)[C@H]1CCCN1C(=O)[C@H]1CCCN1C(=O)c1ccc(F)c(C(F)(F)F)c1 ?
rCAG RNA binder: 0; ARFGAP1 inhibitor: 13; ASAP1 inh: -12

Results for COc1ccc(S(=O)(=O)N2CCC(C(=O)NCCN3CCOCC3)CC2)cc1OC ?
rCAG RNA binder: 0; ARFGAP1 inhibitor: -5; ASAP1 inh: 2; NadD inh: 33*; NadD conf: 3

What do the screens show for `CCn1c2ccccc2c2cc(NC(=O)COC(=O)c3cc(Cl)c(N)cc3OC)ccc21`?
rCAG RNA binder: 32; ARFGAP1 inhibitor: 9; ASAP1 inh: -8; NadD inh: 36*; NadD conf: 26

What do the screens show for `COc1ccc([C@H]2OC(=O)C[C@@H]2C(=O)N2CCCCC2)cc1OC`?
rCAG RNA binder: 0

What do the screens show for `COc1ccc(N=C2C(=Nc3ccc(OC)cc3)N(c3ccc(OC)cc3)C(=S)N2c2ccccc2)cc1`?
rCAG RNA binder: 0; ARFGAP1 inhibitor: 0; ASAP1 inh: 5; NadD inh: 30*; NadD conf: 3

Results for CCOc1ccc(/C=C(\C(=O)O)c2ccc(S(=O)(=O)N3CCOCC3)s2)cc1OC ?
rCAG RNA binder: 10; ARFGAP1 inhibitor: 6; ASAP1 inh: -11; NadD inh: -5

What do the screens show for `CCc1cccc(CC)c1NC(=O)C1SC(=Nc2ccccc2C)C(c2nc3ccccc3s2)=C1N` (centres undefined)?
rCAG RNA binder: 42*; ARFGAP1 inhibitor: 20; ASAP1 inh: 10; NadD inh: 32*; NadD conf: 6

How did N/C(=N\N=C\c1ccco1)SC1CC(=O)N(c2ccccc2)C1=O (centres undefined) do in these assays?
rCAG RNA binder: 5; ARFGAP1 inhibitor: -3; ASAP1 inh: 14; NadD inh: -1

Results for O=C(O)COc1ccccc1/C=N/NC(=O)c1cc(-c2ccccc2)nc2ccccc12 ?
rCAG RNA binder: 34; ARFGAP1 inhibitor: -1; ASAP1 inh: -11; NadD inh: 3

What do the screens show for `COc1cc(NS(=O)(=O)c2ccc(NS(=O)(=O)c3ccccc3)cc2)nc(OC)n1`?
rCAG RNA binder: 0; ARFGAP1 inhibitor: -9; ASAP1 inh: 0; NadD inh: 1

Results for COc1cccc(N=Cc2c[nH][nH]c2=O)c1 ?
rCAG RNA binder: 4; ARFGAP1 inhibitor: -10; ASAP1 inh: -6; NadD inh: 4

What do the screens show for `Cc1c(C(=O)Nc2ccc(F)cc2)cn2c(nc3ccccc32)c1C#N`?
rCAG RNA binder: 1; ARFGAP1 inhibitor: 6; ASAP1 inh: 10; NadD inh: -1

Results for CC(C)CN1C(=O)[C@@]2(CC(=O)N(C)C2c2ccccc2)c2cc(-n3cc(CCc4ccccc4)nn3)ccc21 (some centres undefined) ?
rCAG RNA binder: 4

What do the screens show for `Cc1cccc(S(=O)(=O)c2c(N)n(/N=C/c3cccnc3)c3nc4ccccc4nc23)c1`?
rCAG RNA binder: 4; ARFGAP1 inhibitor: 0; ASAP1 inh: 10; NadD inh: 4

How did Cc1cccc(C)c1NC(=O)COC(=O)c1c2c(nc3ccccc13)/C(=C\c1ccc3c(c1)OCO3)CCC2 do in these assays?
rCAG RNA binder: inactive; ARFGAP1 inhibitor: 1; ASAP1 inh: 9; NadD inh: 48*; NadD conf: 6

Results for O=C(Nc1cccc(Cl)c1)c1nc[nH]c1C(=O)NCCN(CCNC(=O)c1[nH]cnc1C(=O)Nc1cccc(Cl)c1)CCNC(=O)c1[nH]cnc1C(=O)Nc1cccc(Cl)c1 ?
rCAG RNA binder: 4; ARFGAP1 inhibitor: 13; ASAP1 inh: 3; NadD inh: 59*; NadD conf: 9

What do the screens show for `NC1=C(Cl)C(=O)c2ccc(S(N)(=O)=O)cc2C1=O`?
rCAG RNA binder: 5; ARFGAP1 inhibitor: 17; ASAP1 inh: 57*; NadD inh: -2

How did Cc1ccccc1C1C(C#N)=C2N=C(N)c3c(sc4c3CCCCC4)N2C2=C1C(=O)CCC2 (centres undefined) do in these assays?
NadD inh: 43*; NadD conf: 40

How did CCCSc1nnc(NC(=O)c2ccco2)s1 do in these assays?
rCAG RNA binder: 1; ARFGAP1 inhibitor: 6; ASAP1 inh: 5; NadD inh: 8

What do the screens show for `COc1ccc(CCN(Cc2cccs2)S(=O)(=O)c2ccc(C)c(C)c2)cc1OC`?
rCAG RNA binder: 7

What do the screens show for `Cc1cc(C(=O)CSc2nc3ccc(Cl)cc3[nH]2)c(C)n1C`?
rCAG RNA binder: 17; ARFGAP1 inhibitor: 4; ASAP1 inh: 14; NadD inh: 34*; NadD conf: 41

How did O=S(=O)(Nc1nc2ccccc2nc1N1CCN(c2ccccc2F)CC1)c1ccc(Cl)cc1 do in these assays?
rCAG RNA binder: 7; ARFGAP1 inhibitor: 2; ASAP1 inh: 10; NadD inh: 19

Results for O=C(Cc1ccccc1)Nc1ccc(N2CCCC2)cc1 ?
rCAG RNA binder: 13; ARFGAP1 inhibitor: 12; ASAP1 inh: 9; NadD inh: 41*; NadD conf: 17

What do the screens show for `COC(=O)[C@]12C[C@H](CC(=O)N3CCCC3)C(=O)N(Cc3cccc4ccccc34)C1=C[C@H](COCc1ccccc1)O[C@@H]2C`?
rCAG RNA binder: 6

What do the screens show for `CC(C)(C)NS(=O)(=O)c1ccc(NC(=O)c2cc(-c3ccccc3)nc3ccccc23)cc1`?
rCAG RNA binder: 6; ARFGAP1 inhibitor: 11; ASAP1 inh: -1; NadD inh: 18

How did CCOc1cccc(=O)c2c(C)n(CC(=O)c3ccccc3)c(C)c12 do in these assays?
rCAG RNA binder: 14; ARFGAP1 inhibitor: -7; ASAP1 inh: 7; NadD inh: 48*; NadD conf: 26

What do the screens show for `O=S(=O)(c1ccc(Cl)s1)N1CCC(c2cn3ccccc3n2)CC1`?
rCAG RNA binder: 8

How did CC(=O)Nc1ccc(NC(=O)c2cc(-c3ccccc3)nc3ccccc23)cc1 do in these assays?
rCAG RNA binder: 10; ARFGAP1 inhibitor: 0; ASAP1 inh: 16; NadD inh: 4

How did O=S(=O)(Nc1nc2ccccc2nc1Cl)c1ccccc1C(F)(F)F do in these assays?
rCAG RNA binder: 9; ARFGAP1 inhibitor: 6; ASAP1 inh: 2; NadD inh: -1

Results for CCOC(=O)c1cc2c(=O)n3ccccc3nc2n(Cc2ccco2)c1=NC(=O)c1cccc(OC)c1 ?
rCAG RNA binder: 2; ARFGAP1 inhibitor: -11; ASAP1 inh: -2; NadD inh: 45*; NadD conf: 8

Results for CCCS(=O)(=O)NC(=O)C1(C)CCCN(C(=O)c2cc(F)ccc2C)C1 (centres undefined) ?
rCAG RNA binder: 4; ARFGAP1 inhibitor: -11; ASAP1 inh: 8; NadD inh: -2

What do the screens show for `O=[N+]([O-])c1ccc(S(=O)(=O)Nc2nc3ccccc3nc2Nc2ccccc2)cc1`?
rCAG RNA binder: 8; ARFGAP1 inhibitor: -8; ASAP1 inh: -16; NadD inh: 21

From PubChem BioAssay
